Assay results: ChEMBL document CHEMBL2062389, “Novel Cyclopropyl-Indole Derivatives as HIV Non-Nucleoside Reverse Transcriptase Inhibitors” (ACS Med Chem Lett, 2012)

Assays:
[1] = tested on: Human immunodeficiency virus 1; test: Antiviral activity against Human immunodeficiency virus 1 infected in human 293T cells assessed as inhibition of viral replication after 48 hrs by luminescence analysis; format: functional, organism-based; conditions: Human immunodeficiency virus 1, HEK-293T
Outline: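 Single-cycle, nonreplicative phenotypic assay against wild-type HIV-1, using virus-like particles made with an HIV-1 retroviral vector system. Compounds incubated with 293T cells and VLPs for 48 h. Inhibition quantified by luminescence and reported as IC50 (μM).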

[2] = Cytotoxicity against human 293T cells after 48 hrs by colorimetric analysis; format: cell-based; conditions: HEK-293T cells

Structure (SMILES)	IC50 [1]	CC50 at 48 h [2]
Cc1ccnc2c1NC(=O)c1cccnc1N2C1CC1 [NEVIRAPINE]	0.087 µM	–
CCOC(=O)c1[nH]c2ccc(Cl)cc2c1C1(C)CC1	2.25 µM	44.3 µM
O=C(O)c1[nH]c2ccc(Cl)cc2c1C1(c2ccccc2)CC1	28.5 µM	92.3 µM
OCc1[nH]c2ccc(Cl)cc2c1C1(c2cccs2)CC1	14.4 µM	36.6 µM
O=C(O)c1[nH]c2ccc(Cl)cc2c1C1(c2cccs2)CC1	48.2 µM	140 µM
CCOC(=O)c1[nH]c2ccc(Cl)cc2c1C1(c2ccccc2)CC1	0.085 µM	30.3 µM
CCOC(=O)c1[nH]c2ccc(Cl)cc2c1C1(c2cccs2)CC1	0.065 µM	67.1 µM
NC(=O)c1[nH]c2ccc(Cl)cc2c1C1(c2ccccc2)CC1	0.096 µM	14.2 µM
NC(=O)c1[nH]c2ccc(Cl)cc2c1C1(c2cccs2)CC1	0.121 µM	25.6 µM
CCOC(=O)c1[nH]c2ccc(Br)cc2c1C1(c2ccccc2)CC1	0.066 µM	24.5 µM
OCc1[nH]c2ccc(Cl)cc2c1C1(c2ccccc2)CC1	8.25 µM	34.1 µM
